The results in this text go back to ChEMBL document CHEMBL4261535, “Tetrahydroquinolinone derivatives as potent P-glycoprotein inhibitors: design, synthesis, biological evaluation and molecular docking analysis” (Medchemcomm, 2017).

Activity calls are given as the source filed them. The calls are words filed in the database; no cut-off is given here.

Data set [1] is filed under the species Homo sapiens. In words: Inhibition of p-gp in human MES-SA/DX5 cells assessed as increase in rhodamine 123 accumulation preincubated for 20 mins followed by rhodamine 123 addition and measured after 20 mins by flow cytometric method. It is filed as cell-based. An outline of the steps:
(§1)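 Cells in serum-free RPMI at 5 × 10^5 cells per ml (MES-SA/DX5 taken off doxorubicin one day before). Compound 20 min at 37 °C, then 5 μM rhodamine 123 for 20 min at 37 °C. Washed twice in ice-cold PBS, kept on ice. Flow cytometry at 488 nm excitation, 530 nm emission, 20 000 cells. Gmean fluorescence expressed as a ratio to untreated cells. Verapamil was the positive control.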
Background: In flow cytometry, cells or beads pass a laser one at a time.

A further data set concerns MES-SA. Kind of data set: Increase in rhodamine 123 accumulation in human MES-SA cells at 5 to 100 uM preincubated for 20 mins followed by rhodamine 123 addition and measured after 20 mins by flow cytometric method. It is filed as functional, cell-based. The method, boiled down: as §1
Data set [2] can be described thus: n-octanol-water partition co-efficient, log P of the compound. It is filed as physicochemical.
Data set [3] is filed under the species Homo sapiens. Kind of data set: Inhibition of p-gp in human MES-SA/DX5 cells assessed as potentiation of doxorubicin-induced cytotoxicity at 5 uM preincubated for 1.5 hrs followed by doxorubicin addition and measured after 48 hrs by MTT assay. It is filed as cell-based.
The species named for data set [4] is Homo sapiens. Kind of data set: Inhibition of p-gp in human MES-SA/DX5 cells assessed as increase in rhodamine 123 accumulation preincubated for 20 mins followed by rhodamine 123 addition and measured after 20 mins by fluorescence microscopic method. Type of data set: cell-based. An outline of the steps:
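MES-SA/DX5 seeded at 2 × 10^5 cells per ml and grown two days at 37 °C. Compound at 25 μM for 20 min, then rhodamine 123 at 5 μM final for 20 min. Cells washed three times with ice-cold PBS and resuspended in cold PBS. Imaged by fluorescence microscopy with a blue filter (510–560 nm). Untreated cells served as control.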

Data set [5] is filed under the species Homo sapiens. Kind of data set: Inhibition of p-gp in human MES-SA/DX5 cells assessed as potentiation of doxorubicin-induced cytotoxicity at 25 uM preincubated for 1.5 hrs followed by doxorubicin addition and measured after 48 hrs by MTT assay. It is filed as cell-based. In general terms: Tetrazolium dyes change colour on reduction, which living cells bring about.

In general, logP refers to a log measure of how a compound divides between an organic and an aqueous phase. Read a low logP as lower lipophilicity.

As to `CC1=C(C(=O)OCc2cccnc2)C(c2ccc(Br)cc2)C2=C(CCCC2=O)N1` (stereo not given), in the data set filed under Homo sapiens [1], the inhibition entry was “Dose-dependent effect”. The result in the data set with MES-SA was inactive. In data set [2], this molecule returned a log partition coefficient (logP) of 2.05. Besides, the inhibition entry in the data set listed under Homo sapiens [3] was “Active”.

With `CC1=C(C(=O)OCc2cccnc2)C(c2ccccc2)C2=C(CCCC2=O)N1` (stereo not given), the inhibition result in the data set listed under Homo sapiens [1] was “Dose-dependent effect”. Also, the outcome with MES-SA was inactive. In data set [2], this molecule registered a lipophilicity (logP) of 2.35.

Take `CC1=C(C(=O)OCc2ccccn2)C(c2cccc([N+](=O)[O-])c2)C2=C(CCCC2=O)N1` (stereo not given): in the data set filed under Homo sapiens [1], the inhibition entry was “Dose-dependent effect”. Also, the result with MES-SA was inactive. Also, in data set [2], the log partition coefficient (logP) is 1.88.

For the molecule `CC1=C(C(=O)OCc2ccccn2)C(c2ccc(Cl)cc2)C2=C(CCCC2=O)N1` (stereo not given), the inhibition result in the data set filed under Homo sapiens [1] is “Dose-dependent effect”. The result in the data set with MES-SA was inactive. In data set [2], the logP worked out at 2.24. For the same molecule, in the data set listed under Homo sapiens [3], the inhibition result was “Active”.

Consider `CCCC1C(C(=O)OCc2ccccn2)=C(C)NC2=C1C(=O)CCC2` (stereo not given), for which the inhibition result in the data set filed under Homo sapiens [1] was “Dose-dependent effect”. Moreover, the result in the data set with MES-SA was inactive. In data set [2], this molecule registered a lipophilicity (logP) of 2.6.

In the case of `CC1=C(C(=O)OCc2cccnc2)C(c2ccc(Cl)cc2)C2=C(CCCC2=O)N1` (stereo not given), the inhibition result in the data set listed under Homo sapiens [1] is “Dose-dependent effect”. In the data set on MES-SA, the result was inactive. In data set [2], this molecule displayed a logP of 1.87. The inhibition result in the data set listed under Homo sapiens [3] is “Active”.

On to `CC1=C(C(=O)OCc2cccnc2)C(c2ccc(C#N)cc2)C2=C(CCCC2=O)N1` (stereo not given), for which the inhibition entry in the data set listed under Homo sapiens [1] is “Dose-dependent effect”. Also, in the data set with MES-SA, the result was inactive. The logP in data set [2] came out at 1.36.

For `CCCC1C(C(=O)OCc2cccnc2)=C(C)NC2=C1C(=O)CCC2` (stereo not given), the inhibition entry in the data set listed under Homo sapiens [1] was “Dose-dependent effect”. Moreover, the outcome with MES-SA was inactive. The same molecule displayed a log partition coefficient (logP) in data set [2] of 2.23.

Take `COc1ccc(C2C(C(=O)OCc3ccccn3)=C(C)NC3=C2C(=O)CCC3)cc1` (stereo not given): the inhibition entry in the data set filed under Homo sapiens [1] was “Dose-dependent effect”. Besides, the outcome in the data set with MES-SA was inactive. The log partition coefficient (logP) in data set [2] turned out to be 1.9. Besides, the inhibition result in the data set listed under Homo sapiens [3] was “Active”.

As for `CC1=C(C(=O)OCc2ccccn2)C(c2ccc([N+](=O)[O-])cc2)C2=C(CCCC2=O)N1` (stereo not given), the inhibition result in the data set filed under Homo sapiens [4] and in the data set filed under Homo sapiens [1] was “Dose-dependent effect” each time. Besides, the outcome in the data set with MES-SA was inactive. Also, in data set [2], the logP amounted to 1.88. In the data set listed under Homo sapiens [3], the inhibition result was “Active”.

As for `CC1=C(C(=O)OCc2ccccn2)C(c2cccs2)C2=C(CCCC2=O)N1` (stereo not given), the inhibition entry in the data set listed under Homo sapiens [1] was “Dose-dependent effect”. For the same molecule, the outcome with MES-SA was inactive. In data set [2], this molecule came in with a log partition coefficient (logP) of 1.77.

Consider `CC1=C(C(=O)OCc2cccnc2)C(c2ccc([N+](=O)[O-])cc2)C2=C(CCCC2=O)N1` (stereo not given), for which the inhibition entry in the data set listed under Homo sapiens [4] and in the data set filed under Homo sapiens [1] was “Dose-dependent effect” in each case. Moreover, the result in the data set on MES-SA was inactive. Also, the lipophilicity (logP) in data set [2] stood at 1.51. For the same molecule, in the data set filed under Homo sapiens [5], the inhibition entry is “Active”.

With `CC1=C(C(=O)OCc2ccccn2)C(c2ccccc2[N+](=O)[O-])C2=C(CCCC2=O)N1` (stereo not given), the inhibition result in the data set filed under Homo sapiens [4] is “Dose-dependent effect”. Also, in the data set with MES-SA, the outcome was inactive. The molecule further displayed a logP in data set [2] of 1.88. In addition, the inhibition entry in the data set filed under Homo sapiens [3] is “Active”.

In the case of `CC1=C(C(=O)OCc2cccnc2)C(c2cccs2)C2=C(CCCC2=O)N1` (stereo not given), the inhibition result in the data set filed under Homo sapiens [1] was “Dose-dependent effect”. The outcome in the data set on MES-SA was inactive. In data set [2], this molecule yielded a lipophilicity (logP) of 1.4. Also, the inhibition entry in the data set listed under Homo sapiens [5] is “Active”.

As for `CC1=C(C(=O)OCc2cccnc2)C(c2cccc(O)c2)C2=C(CCCC2=O)N1` (stereo not given), the inhibition entry in the data set listed under Homo sapiens [1] was “Dose-dependent effect”. In the data set on MES-SA, the outcome was inactive. The same molecule had a logP in data set [2] of 1.21.

As for `CC1=C(C(=O)OCc2ccccn2)C(c2cccc(O)c2)C2=C(CCCC2=O)N1` (stereo not given), the inhibition entry in the data set listed under Homo sapiens [1] is “Dose-dependent effect”. In addition, the result with MES-SA was inactive. Besides, the log partition coefficient (logP) in data set [2] turned out to be 1.58.

For the molecule `CC1=C(C(=O)OCc2ccccn2)C(c2ccccc2)C2=C(CCCC2=O)N1` (stereo not given), in the data set filed under Homo sapiens [1], the inhibition result was “Dose-dependent effect”. For the same molecule, in the data set on MES-SA, the result was inactive. In addition, the logP in data set [2] was 2.72.

On to `COc1cc(C2C(C(=O)OCc3ccccn3)=C(C)NC3=C2C(=O)CCC3)cc(OC)c1OC` (stereo not given), for which the inhibition result in the data set listed under Homo sapiens [1] was “Dose-dependent effect”. In the data set with MES-SA, the result was inactive. In addition, in data set [2], the logP came out at 2.17.

As to `CC1=C(C(=O)OCc2cccnc2)C(c2ccco2)C2=C(CCCC2=O)N1` (stereo not given), in the data set listed under Homo sapiens [1], the inhibition entry is “Dose-dependent effect”. Moreover, in the data set with MES-SA, the result was inactive. In data set [2], this molecule came in with a logP of 1.03.

With `CC1=C(C(=O)OCc2ccccn2)C(c2ccc(C#N)cc2)C2=C(CCCC2=O)N1` (stereo not given), the inhibition result in the data set listed under Homo sapiens [4] and in the data set filed under Homo sapiens [1] was “Dose-dependent effect” throughout. In addition, the outcome with MES-SA was inactive. In addition, in data set [2], the logP turned out to be 1.73. For the same molecule, the inhibition result in the data set listed under Homo sapiens [3] was “Active”.

`CC1=C(C(=O)OCc2ccccn2)C(c2ccco2)C2=C(CCCC2=O)N1` (stereo not given): the inhibition result in the data set listed under Homo sapiens [1] is “Dose-dependent effect”. In addition, the outcome in the data set on MES-SA was inactive. The molecule further showed a log partition coefficient (logP) in data set [2] of 1.4.

For `CC1=C(C(=O)OCc2ccccn2)C(c2ccc(O)cc2)C2=C(CCCC2=O)N1` (stereo not given), the inhibition entry in the data set listed under Homo sapiens [1] was “Dose-dependent effect”. In addition, in the data set on MES-SA, the result was inactive. In addition, in data set [2], the logP turned out to be 1.58.

In the case of `COc1ccc(C2C(C(=O)OCc3cccnc3)=C(C)NC3=C2C(=O)CCC3)cc1` (stereo not given), the inhibition result in the data set filed under Homo sapiens [1] is “Dose-dependent effect”. Also, the result in the data set on MES-SA was inactive. Further, in data set [2], the logP was 1.53.

With `CC1=C(C(=O)OCc2cccnc2)C(c2ccccc2[N+](=O)[O-])C2=C(CCCC2=O)N1` (stereo not given), the inhibition entry in the data set filed under Homo sapiens [4] is “Dose-dependent effect”. Further, the outcome with MES-SA was inactive. The log partition coefficient (logP) in data set [2] was determined as 1.51. Further, the inhibition entry in the data set filed under Homo sapiens [5] was “Active”.

Regarding `CC1=C(C(=O)OCc2ccccn2)C(c2ccc(Br)cc2)C2=C(CCCC2=O)N1` (stereo not given), the inhibition entry in the data set listed under Homo sapiens [4] and in the data set listed under Homo sapiens [1] was “Dose-dependent effect” throughout. The result in the data set on MES-SA was inactive. For the same molecule, the lipophilicity (logP) in data set [2] is 2.42. The inhibition entry in the data set listed under Homo sapiens [3] is “Active”.
